From ChEMBL document CHEMBL1122372, “Synthesis of aminomethyl-substituted cyclic imide derivatives for evaluation as anticonvulsants” (J Med Chem, 1983)
Calls of active or inactive are those of the source. The calls are words filed in the database; no cut-off is given here.

Legend:
[1] = test system: Mus musculus; assay: Tested for rotarod neurotoxicity, number of deaths from respiratory depression among four animals given a dose 600 mg/kg was reported; details: in vivo
[2] = Tested for neurotoxicity in rotarod test; assay type: toxicity, organism-based; details: mouse, in vivo
Outline: (§1)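 Phase I rotarod neurotoxicity in mice, run by the NINCDS Antiepileptic Drug Development Program. Doses were 30, 100, 300 or 600 mg/kg. Deaths from respiratory depression were counted among four animals given 600 mg/kg.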

[3] = species: Mus musculus; assay: Effective dose against maximal electroshock seizures in mice, at 0.5 h; assay type: functional
Outline: (§2)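 Phase II quantification in mice by the NINCDS Anticonvulsant Drug Development Program. Median effective dose against maximal electroshock-induced seizures, measured at the time of peak effect, 0.5 h. The 95% confidence intervals come from probit analysis.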

[4] = test system: Mus musculus; assay: Anti-pentylenetetrazole activity at 0.5 h; - denotes inactive up to 600 mg/kg; assay type: functional, organism-based; set-up: dose 600 mg/kg
Outline: (§3)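 Phase I screen in mice run by the NINCDS Antiepileptic Drug Development Program. Four mice per dose, scored 0.5 and 4 h after dosing, for protection against seizures induced by 85 mg/kg subcutaneous pentylenetetrazole. Dose levels were 30, 100, 300 and 600 mg/kg. Activity is the lowest dose at which at least one of four animals is protected, confirmed in a second trial.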

[5] = test system: Mus musculus; assay: Tested for anti-pentylenetetrazole activity in mice at 4 h; - denotes inactive up to 600 mg/kg; assay type: functional, organism-based; set-up: dose 600 mg/kg
Outline: as §3

[6] = test system: Mus musculus; assay: Tested for anti maximal electroshock activity at 4 h; - denotes inactive up to 600 mg/kg; assay type: functional, organism-based; set-up: dose 600 mg/kg
Outline: (§4)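 Phase I screen in mice run by the NINCDS Antiepileptic Drug Development Program. Four mice per dose, scored 0.5 and 4 h after dosing, for prevention of tonic hindlimb extension following maximal electroshock. Doses were 30, 100, 300 or 600 mg/kg. Activity is the lowest dose protecting at least one of four animals, provided a second trial confirms it.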

[7] = test system: Mus musculus; assay: Anti-pentylenetetrazole activity at 0.5 hr in mice […]; += Compound is active at 300 mg/kg; assay type: functional, organism-based
Outline: as §3

[8] = test system: Mus musculus; assay: Tested for rotarod neurotoxicity, number of deaths from respiratory depression among four animals given a dose 600 mg/kg was reported; inactive; assay type: functional
[9] = test system: Mus musculus; assay: Tested for anti maximal electroshock activity at 0.5 hr […]; += Compound is active at 300 mg/kg; assay type: functional, organism-based
Outline: as §4

[10] = species: Mus musculus; assay: (§5) Effective dose against maximal electroshock seizures in mice, at 0.5 hr; assay type: functional
Outline: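 Phase II quantification in mice under the NINCDS Antiepileptic Drug Development Program. Protection against maximal electroshock, scored as prevention of tonic hindlimb extension, was measured at the time of peak effect, 0.5 h after dosing. Median effective dose was derived by probit analysis with 95% confidence intervals.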

[11] = test system: Mus musculus; assay: Tested for anti maximal electroshock activity at 4 h; += Compound is active at 300 mg/kg; assay type: functional, organism-based; set-up: dose 300 mg/kg
Outline: as §4

[12] = Tested for rotarod neurotoxicity at dose 300 mg/kg; assay type: organism-based; set-up: dose 300 mg/kg; details: mouse, in vivo
Outline: as §1

[13] = test system: Mus musculus; assay: Tested for rotarod neurotoxicity, number of deaths from respiratory depression among four animals given a dose 600 mg/kg was reported; assay type: organism-based; set-up: dose 600 mg/kg; details: in vivo
[14] = test system: Mus musculus; assay: Anti-pentylenetetrazole activity; - denotes inactive up to 600 mg/kg; assay type: functional, organism-based; set-up: dose 600 mg/kg
Outline: as §3

[15] = species: Mus musculus; assay: as §5; assay type: functional; remark: listed apart in the source
Outline: as §2

[16] = Tested for Neurotoxicity in rotarod test; assay type: toxicity, organism-based; details: mouse, in vivo
Outline: as §1

[17] = test system: Mus musculus; assay: Tested for anti maximal electroshock activity at 0.5 hr at dose 100 mg/kg; ++=Compound is active at 100 mg/kg; assay type: functional, organism-based
Outline: as §4

[18] = test system: Mus musculus; assay: Tested for rotarod neurotoxicity, number of deaths from respiratory depression among four animals given a dose 600 mg/kg was reported
[19] = test system: Mus musculus; assay: Anti-pentylenetetrazole activity at 0.5 hr in mice […]; +=Compound is active at 300 mg/kg; assay type: functional, organism-based
Outline: as §3

`Cl.NCC1CC(=O)N(Cc2ccccc2)C1=O` (stereo not given) showed an NT [1] of 4, a TD50 [2] of 268 mg/kg and an ED50 [3] of 108 mg/kg. For the same molecule, the PTZ [4] was “Not toxic”, the PTZ [5] was “Not toxic” and the MES [6] was “Not toxic”.
With `CC(=O)NCC1CC(=O)N(Cc2ccccc2)C1=O` (stereo not given) the PTZ [7] was “active at 300 mg/kg”, the NT [8] was 0 and the MES [9] was “active at 300 mg/kg”. The PTZ [5] was “Not toxic” and the MES [6] was “Not toxic”.
With `CN1C(=O)CC(c2ccccc2)C1=O` (stereo not given) [PHENSUXIMIDE] the ED50 [10] was 112 mg/kg.
In the case of `CC1(CN)CC(=O)N(Cc2ccccc2)C1=O` (stereo not given), the MES [11] is reported as “active at 300 mg/kg”, the TD50 [12] is reported as 228 mg/kg and the NT [1] is reported as 2. For the same molecule, the ED50 [3] was 66.4 mg/kg, the PTZ [4] was “Not toxic” and the PTZ [5] was “Not toxic”.
In the case of `O=C1CC(CNCc2ccccc2)C(=O)N1Cc1ccccc1` (stereo not given), the NT [13] is reported as 4, the PTZ [14] is reported as “Not toxic” and the ED50 [15] is reported as 136 mg/kg. For the same molecule, the PTZ [5] was “Not toxic”, the MES [6] was “Not toxic” and the TD50 [16] was 267 mg/kg.
For `CC(=O)NCC1(C)CC(=O)N(Cc2ccccc2)C1=O` (stereo not given), the MES [17] was “active at 100 mg/kg”, the NT [18] was 0 and the PTZ [19] was “active at 300 mg/kg”. The PTZ [5] was “Not toxic” and the MES [6] was “Not toxic”.
`CN1C(=O)CC(C)(c2ccccc2)C1=O` (stereo not given) [METHSUXIMIDE] showed an ED50 [10] of 76.3 mg/kg.
